Test results published in ChEMBL document CHEMBL4396880, “Development of Small-Molecules Targeting Receptor Activator of Nuclear Factor-κB Ligand (RANKL)-Receptor Activator of Nuclear Factor-κB (RANK) Protein-Protein Interaction by Structure-Based Virtual Screening and Hit Optimization” (J Med Chem, 2019).
Calls of active or inactive are those of the source. No cut-off for these calls is given here. Bridge positions count the residues as written; N and C are the ends. Peptide text beside a SMILES is read from it.

Columns and labels:
[1] = biological target: T1, Tumor necrosis factor ligand superfamily member 11/11A (Mus musculus) (UniProt O35235+O35305); test: Inhibition of RANKL-RANK protein-protein interaction in C57/BL6 mouse bone marrow macrophage assessed as suppression of M-CSF/mRANKL-induced osteoclastogenesis by measuring reduction in TRAP activity at 5 uM measured after 3 days by colorimetric assay relative to control
T1 sequence (O35305 31-625 partner limits assumed, one chain of several): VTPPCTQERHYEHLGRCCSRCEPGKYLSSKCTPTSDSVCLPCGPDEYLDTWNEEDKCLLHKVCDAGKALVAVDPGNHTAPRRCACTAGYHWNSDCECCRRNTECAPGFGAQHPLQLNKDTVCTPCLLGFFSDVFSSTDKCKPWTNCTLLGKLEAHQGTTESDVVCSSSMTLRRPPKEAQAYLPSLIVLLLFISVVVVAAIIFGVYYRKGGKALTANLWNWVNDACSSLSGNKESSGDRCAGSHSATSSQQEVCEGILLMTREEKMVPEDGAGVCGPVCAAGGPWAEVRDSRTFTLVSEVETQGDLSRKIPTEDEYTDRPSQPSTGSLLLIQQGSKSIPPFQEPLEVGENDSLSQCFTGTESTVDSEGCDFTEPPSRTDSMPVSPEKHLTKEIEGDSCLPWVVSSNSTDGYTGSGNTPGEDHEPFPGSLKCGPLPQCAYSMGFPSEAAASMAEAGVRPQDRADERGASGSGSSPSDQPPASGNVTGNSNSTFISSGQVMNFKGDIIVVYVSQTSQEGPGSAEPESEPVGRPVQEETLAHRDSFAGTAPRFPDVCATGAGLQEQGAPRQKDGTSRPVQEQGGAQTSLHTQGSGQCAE
Method in brief: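 BMMs were incubated with the test compound at 5 μM, together with RANKL (50 ng/mL) and M-CSF (20 ng/mL), for 3 days. Osteoclastogenesis was then read out as tartrate-resistant acid phosphatase (TRAP) activity.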

[2] = biological target: T2, Tumor necrosis factor ligand superfamily member 11 (Homo sapiens, UniProt O14788); test: Binding affinity to human RANKL by surface plasmon resonance analysis
T2 sequence (O14788 whole entry): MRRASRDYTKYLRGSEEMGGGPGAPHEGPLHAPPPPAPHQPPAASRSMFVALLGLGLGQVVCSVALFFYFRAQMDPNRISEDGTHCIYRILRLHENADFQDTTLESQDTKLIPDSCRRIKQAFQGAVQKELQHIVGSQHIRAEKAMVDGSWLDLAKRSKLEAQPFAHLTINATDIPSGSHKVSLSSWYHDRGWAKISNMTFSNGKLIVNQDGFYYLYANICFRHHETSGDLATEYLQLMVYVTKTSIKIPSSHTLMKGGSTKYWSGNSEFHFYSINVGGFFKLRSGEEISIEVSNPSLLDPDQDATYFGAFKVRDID

[3] = biological target: T3, Tumor necrosis factor ligand superfamily member 11 (Mus musculus, UniProt O35235); test: Binding affinity to mouse N-terminal His6-Trx-tagged RANKL ectodomain (157 to 316 residues) expressed in Escherichia coli BL21 (DE3) by isothermal titration calorimetric assay
T3 sequence (O35235 whole entry): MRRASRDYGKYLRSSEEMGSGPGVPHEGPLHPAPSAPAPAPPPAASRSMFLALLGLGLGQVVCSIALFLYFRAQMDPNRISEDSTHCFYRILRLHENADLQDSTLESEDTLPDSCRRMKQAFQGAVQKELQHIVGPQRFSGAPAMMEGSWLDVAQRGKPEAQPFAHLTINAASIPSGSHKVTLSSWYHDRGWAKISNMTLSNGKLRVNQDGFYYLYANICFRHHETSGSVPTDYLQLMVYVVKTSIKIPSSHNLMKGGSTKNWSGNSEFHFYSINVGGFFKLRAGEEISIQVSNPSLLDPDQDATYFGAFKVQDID

[4] = Cytotoxicity against M-CSF-stimulated C57/BL6 mouse bone marrow macrophages assessed as cell viability at 10 uM measured after 2 days by MTT assay (reference value: 100%); format: cell-based; details: M-CSF-stimulated bone marrow macrophages (BMDM), read-out: Activity
[5] = biological target: T1, Tumor necrosis factor ligand superfamily member 11/11A (Mus musculus); test: (§1) Inhibition of RANKL-RANK protein-protein interaction in C57/BL6 mouse bone marrow macrophage assessed as suppression of M-CSF/mRANKL-induced osteoclast differentiation by measuring decrease in multinucleated TRAP+ cells supplemented with fresh medium containing compounds every 2 days for 5 to 6 days by TRAP staining-based microscopic analysis; format: cell-based
Method in brief: (§2)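 Bone marrow macrophages were exposed to the test compound at the indicated concentrations for 5 days under M-CSF/RANKL stimulation. TRAP-positive multinucleated cells were then counted as the measure of osteoclast formation.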

[6] = biological target: T1, Tumor necrosis factor ligand superfamily member 11/11A (Mus musculus); test: as §1, with “cells at 5 uM” for “cells”; format: cell-based; method in brief: as §2
[7] = biological target: T1, Tumor necrosis factor ligand superfamily member 11/11A (Mus musculus); test: as §1, with “nuclei size of F-actin ring formation at 5 uM” for “multinucleated TRAP+ cells”, “rhodamine phalloidin/DAPI” for “TRAP”; format: protein assay
[8] = biological target: T1, Tumor necrosis factor ligand superfamily member 11/11A (Mus musculus); test: as §1, with “nuclei number of F-actin ring formation at 5 uM” for “multinucleated TRAP+ cells”, “rhodamine phalloidin/DAPI” for “TRAP”; format: protein assay

`Cc1cccc(C)c1NCC(Cc1c[nH]c2ccccc12)NC(=O)CCc1ccccc1` (centres undefined) gave an inhibition [1] of 23.1%.
Work on `Cc1ccccc1NC(=O)C(Cc1c[nH]c2ccccc12)NC(=O)CCc1ccccc1` (centres undefined) yielded an inhibition [1] of 74.2%.
In the case of `CC[C@H](C)[C@H](NC(=O)[C@H](CC(C)C)NC(=O)[C@H](Cc1ccc(O)cc1)NC(=O)[C@@H]1CSSC[C@H](NC(=O)[C@@H](N)Cc2ccc(O)cc2)C(=O)N[C@@H](CCC(=O)O)C(=O)N[C@@H]([C@@H](C)CC)C(=O)N[C@@H](CCC(=O)O)C(=O)N[C@@H](Cc2ccccc2)C(=O)N1)C(=O)N[C@@H](CCCNC(=N)N)C(=O)O` (H-YCEIEFCYLIR-OH; disulfide 2-7), the Kd [2] is reported as 284 µM and the Kd [3] is reported as 284 µM.
Work on `N=C(N)NCCC[C@H](NC(=O)[C@H](CCCNC(=N)N)NC(=O)[C@H](Cc1ccc(O)cc1)NC(=O)[C@@H]1CSSC[C@H](NC(=O)[C@@H](N)Cc2ccc(O)cc2)C(=O)N[C@@H](Cc2c[nH]c3ccccc23)C(=O)N[C@@H](CC(N)=O)C(=O)N[C@@H](CO)C(=O)N[C@@H](CC(=O)O)C(=O)N[C@@H](CS)C(=O)N[C@@H](CCC(=O)O)C(=O)N[C@@H](CS)C(=O)N1)C(=O)O` (H-YCWNSDCECCYRR-OH; disulfide 2-10) yielded a Kd [2] of 17.3 µM and a Kd [3] of 17.3 µM.
With `Cc1cccc(C)c1NC(=O)C(Cc1c[nH]c2cc(F)ccc12)NC(=O)CCc1ccccc1` (racemic) the inhibition [1] was 89.4%, the viability at 48 h, 10 µM [4] was 103% and the inhibition [5] was “Dose-dependent effect”. The inhibition [6] was 100%, the Kd [2] was 3.5 µM and the inhibition [7] was “Dose-dependent effect”. The inhibition [8] was “Dose-dependent effect”.
In the case of `Cc1cccc(C)c1NC(=O)C(Cc1c[nH]c2ccccc12)NC(=O)CCc1ccc(Cl)cc1` (racemic), the inhibition [1] is reported as 89%, the viability at 48 h, 10 µM [4] is reported as 102% and the inhibition [5] is reported as “Dose-dependent effect”. For the same compound, the inhibition [6] was 100%, the Kd [2] was 3.1 µM and the inhibition [7] was “Dose-dependent effect”. The inhibition [8] was “Dose-dependent effect”.
Compound `Cc1cccc(C)c1NC(=O)C(Cc1c[nH]c2ccccc12)NC(=O)CCc1ccccc1` (racemic) [listing 1 of 2 here] has a viability at 48 h, 10 µM [4] of 110% and a Kd [2] of 2.7 µM.
With `CN(C)c1ccc(NC(=O)C(Cc2c[nH]c3ccccc23)NC(=O)CCc2ccccc2)cc1` (racemic) the inhibition [1] was 70.6%.
`COc1ccc(CCC(=O)NC(Cc2c[nH]c3ccccc23)C(=O)Nc2c(C)cccc2C)cc1` (racemic) showed an inhibition [1] of 16.9%.
In the case of `COc1ccc(NC(=O)C(Cc2c[nH]c3ccccc23)NC(=O)CCc2ccccc2)cc1` (racemic), the inhibition [1] is reported as 59%.
For `COc1ccc2[nH]cc(CC(NC(=O)CCc3ccccc3)C(=O)Nc3c(C)cccc3C)c2c1` (racemic), the inhibition [1] was 84.4%.
For `COc1cccc(CCC(=O)NC(Cc2c[nH]c3ccccc23)C(=O)Nc2c(C)cccc2C)c1` (racemic), the inhibition [1] was 41.7%.
Compound `CS(=O)(=O)c1ccc(NC(=O)C(Cc2c[nH]c3ccccc23)NC(=O)CCc2ccccc2)cc1` (racemic) has an inhibition [1] of 69.9%.
In the case of `Cc1ccc(NC(=O)C(Cc2c[nH]c3ccccc23)NC(=O)CCc2ccccc2)cc1` (racemic), the inhibition [1] is reported as 69.9%.
With `Cc1cccc(C)c1NC(=O)C(Cc1c[nH]c2ccc(F)cc12)NC(=O)CCc1ccccc1` (racemic) the inhibition [1] was 83.9%.
In the case of `Cc1cccc(C)c1NC(=O)C(Cc1c[nH]c2ccccc12)NC(=O)CCC1CC1` (racemic), the inhibition [1] is reported as 57.4%.
With `Cc1cccc(C)c1NC(=O)C(Cc1c[nH]c2ccccc12)NC(=O)CCC1CCCC1` (racemic) the inhibition [1] was 14%.
For `Cc1cccc(C)c1NC(=O)C(Cc1c[nH]c2ccccc12)NC(=O)CCC1CCCCC1` (racemic), the inhibition [1] was 35.4%.
`Cc1cccc(C)c1NC(=O)C(Cc1c[nH]c2ccccc12)NC(=O)CCCCc1ccccc1` (racemic) gave an inhibition [1] of 82%.
In the case of `Cc1cccc(C)c1NC(=O)C(Cc1c[nH]c2ccccc12)NC(=O)CCCc1ccccc1` (racemic), the inhibition [1] is reported as 79.3%.
Compound `Cc1cccc(C)c1NC(=O)C(Cc1c[nH]c2ccccc12)NC(=O)CCc1ccc(F)cc1` (racemic) has an inhibition [1] of 33.6%.
With `Cc1cccc(C)c1NC(=O)C(Cc1c[nH]c2ccccc12)NC(=O)CCc1cccc(Cl)c1` (racemic) the inhibition [1] was 69.5%.
For `Cc1cccc(C)c1NC(=O)C(Cc1c[nH]c2ccccc12)NC(=O)CCc1cccc(F)c1` (racemic), the inhibition [1] was 56.8%.
With `Cc1cccc(C)c1NC(=O)C(Cc1c[nH]c2ccccc12)NC(=O)CCc1ccccc1` (racemic) [listing 2 of 2 here] the inhibition [1] was 90.3%, the inhibition [5] was “Dose-dependent effect” and the inhibition [6] was 100%. For the same compound, the inhibition [7] was “Dose-dependent effect” and the inhibition [8] was “Dose-dependent effect”.
For `Cc1cccc(C)c1NC(=O)C(Cc1c[nH]c2ccccc12)NC(=O)CCc1cccnc1` (racemic), the inhibition [1] was 66.5%.
Work on `Cc1cccc(C)c1NC(=O)C(Cc1c[nH]c2ccccc12)NC(=O)CCc1cccs1` (racemic) yielded an inhibition [1] of 65.4%.
Compound `Cc1cccc(C)c1NC(=O)C(Cc1c[nH]c2ccccc12)NC(=O)CCc1ccncc1` (racemic) has an inhibition [1] of 41.4%.
`Cc1cccc(C)c1NC(=O)C(Cc1c[nH]c2ccccc12)NC(=O)CCc1ccsc1` (racemic) showed an inhibition [1] of 52.2%.
Work on `Cc1cccc(C)c1NC(=O)C(Cc1c[nH]c2ccccc12)NC(=O)CCc1nccs1` (racemic) yielded an inhibition [1] of 86.3%.
`Cc1cccc(C)c1NC(=O)C(Cc1c[nH]c2ccccc12)NC(=O)Cc1ccccc1` (racemic) gave an inhibition [1] of 52.1%.
With `Cc1cccc(C)c1NC(=O)C(Cc1c[nH]c2ccccc12)NCCCCCc1ccccc1` (racemic) the inhibition [1] was 87.2%.
With `Cc1cccc(C)c1NC(=O)C(Cc1c[nH]c2ccccc12)NCCCCc1ccccc1` (racemic) the inhibition [1] was 83.3%.
Compound `Cc1cccc(C)c1NC(=O)C(Cc1c[nH]c2ccccc12)NCCc1ccccc1` (racemic) has an inhibition [1] of 76.5%.
For `O=C(CCc1ccccc1)NC(Cc1c[nH]c2ccccc12)C(=O)Nc1ccc(C(F)(F)F)cc1` (racemic), the inhibition [1] was 72%.
With `O=C(CCc1ccccc1)NC(Cc1c[nH]c2ccccc12)C(=O)Nc1ccc(F)cc1` (racemic) the inhibition [1] was 70.3%.
With `O=C(CCc1ccccc1)NC(Cc1c[nH]c2ccccc12)C(=O)Nc1ccc(N2CCOCC2)cc1` (racemic) the inhibition [1] was 64.8%.
For `O=C(CCc1ccccc1)NC(Cc1c[nH]c2ccccc12)C(=O)Nc1ccccc1` (racemic), the inhibition [1] was 55.3%.
For `O=C(CCc1ccccc1)NC(Cc1c[nH]c2ccccc12)C(=O)Nc1ccccc1F` (racemic), the inhibition [1] was 74%.
With `Cc1cccc(C)c1NC(=O)C(Cc1c[nH]c2ccccc12)NC(=O)CCc1ccccc1` (single isomer, unassigned; (+)) the inhibition [1] was “Active”.
With `Cc1cccc(C)c1NC(=O)C(Cc1c[nH]c2ccccc12)NC(=O)CCc1ccccc1` (single isomer, unassigned; (-)) the inhibition [1] was “Active”.
